Experimental data as given in ChEMBL document CHEMBL2396573, “Synthesis and evaluation of 8-amino-[1,2,4]triazolo[4,3-a]pyridin-3(2H)-one derivatives as glycogen synthase kinase-3 (GSK-3) inhibitors” (Bioorg Med Chem Lett, 2013).

Columns and labels:
[1] = Inhibition of GSK3 in rat […] cells assessed as reduction in glucose production after overnight incubation by fluorescence assay; type: cell-based
Procedure, shortened: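 Rat hepatoma H4IIE cells grown in DMEM + 10% FBS, 2 mM L-glutamine and penicillin–streptomycin at 37 °C, 5% CO2, and passaged at 75% confluence. Plated at 100,000 cells/well, attached ~3 h, then PBS-washed and held overnight in glucose- and serum-free DMEM with 20 mM lactate and 2 mM pyruvate. Compounds, diluted in this medium, added overnight. Glucose in medium read with Amplex Red/glucose oxidase (30 min, dark; ex 560/em 615 nm); mean of triplicates.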

[2] = biological target: Glycogen synthase kinase-3 (Homo sapiens, UniProt P49840+P49841); assay: Inhibition of recombinant human GSK3 using YRRAAVPPSPSLSRHSSPHQ(pS)EDEEE as substrate preincubated for 10 mins followed by [33P-gamma]-ATP addition measured after 30 mins by liquid scintillation counting analysis; type: protein assay
Procedure, shortened: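 Reaction started with 1 µM ATP […] 33P-γ-ATP, run 30 min at 30 °C, and stopped with 3% phosphoric acid. Product captured on P81 paper and read by scintillation counting. IC50 is the mean of triplicates.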

[3] = biological target: Mitogen-activated protein kinase 13 (Homo sapiens) (UniProt O15264); assay: Inhibition of human SAPK4 at 10 uM relative to control
[4] = biological target: Serine/threonine-protein kinase Sgk1 (Homo sapiens) (UniProt O00141); assay: Inhibition of human SGK at 10 uM relative to control
[5] = biological target: Mitogen-activated protein kinase 12 (Homo sapiens) (UniProt P53778); assay: Inhibition of human SAPK3 at 10 uM relative to control
[6] = biological target: Mitogen-activated protein kinase 11 (Homo sapiens) (UniProt Q15759); assay: Inhibition of human SAPK2B at 10 uM relative to control
[7] = biological target: Mitogen-activated protein kinase 14 (Homo sapiens) (UniProt Q16539); assay: Inhibition of human SAPK2A at 10 uM relative to control
[8] = biological target: Ribosomal protein S6 kinase alpha-3 (Homo sapiens) (UniProt P51812); assay: Inhibition of human RSK2 at 10 uM relative to control
[9] = biological target: Rho-associated protein kinase 2 (Homo sapiens) (UniProt O75116); assay: Inhibition of human ROCK-2 at 10 uM relative to control
[10] = biological target: MAP kinase-activated protein kinase 5 (Homo sapiens) (UniProt Q8IW41); assay: Inhibition of human PRAK at 10 uM relative to control
[11] = biological target: Protein kinase C alpha type (Homo sapiens) (UniProt P17252); assay: Inhibition of human PKCalpha at 10 uM relative to control
[12] = biological target: RAC-alpha serine/threonine-protein kinase (Homo sapiens) (UniProt P31749); assay: Inhibition of human PKBalpha at 10 uM relative to control
[13] = biological target: Phosphorylase b kinase gamma catalytic chain, liver/testis isoform (Homo sapiens) (UniProt P15735); assay: Inhibition of human PhKgamma2 at 10 uM relative to control
[14] = organism: Homo sapiens; assay: Inhibition of human PKA at 10 uM relative to control
[15] = biological target: Ribosomal protein S6 kinase beta-1 (Homo sapiens) (UniProt P23443); assay: Inhibition of human p70S6K at 10 uM relative to control
[16] = biological target: Ribosomal protein S6 kinase alpha-5 (Homo sapiens) (UniProt O75582); assay: Inhibition of human MSK1 at 10 uM relative to control
[17] = biological target: MAP kinase-activated protein kinase 2 (Homo sapiens) (UniProt P49137); assay: Inhibition of human MAPKAP-K2 at 10 uM relative to control
[18] = biological target: Dual specificity mitogen-activated protein kinase kinase 1 (Homo sapiens) (UniProt Q02750); assay: Inhibition of human MEK1 at 10 uM relative to control
[19] = biological target: Mitogen-activated protein kinase 1 (Homo sapiens) (UniProt P28482); assay: Inhibition of human MAPK1 at 10 uM relative to control
[20] = biological target: Tyrosine-protein kinase Lck (Homo sapiens) (UniProt P06239); assay: Inhibition of human LCK at 10 uM relative to control
[21] = biological target: Glycogen synthase kinase-3 beta (Homo sapiens) (UniProt P49841); assay: Inhibition of human GSK3beta at 10 uM relative to control
[22] = biological target: Mitogen-activated protein kinase 8 (Homo sapiens) (UniProt P45983); assay: Inhibition of human JNK1alpha1 at 10 uM relative to control
[23] = biological target: Glycogen synthase kinase-3 alpha (Homo sapiens) (UniProt P49840); assay: Inhibition of human GSK3alpha at 10 uM relative to control
[24] = biological target: Casein kinase II (Homo sapiens) (UniProt P67870+P68400+P19784); assay: Inhibition of human CK2 at 10 uM relative to control; type: protein-complex assay
[25] = biological target: Serine/threonine-protein kinase Chk1 (Homo sapiens) (UniProt O14757); assay: Inhibition of human CHK1 at 10 uM relative to control
[26] = biological target: CDK2/Cyclin A2 (Homo sapiens) (UniProt P24941+P20248); assay: Inhibition of human CDK2/cyclinA at 10 uM relative to control; type: protein-complex assay
[27] = biological target: Cyclin-dependent kinase 5/CDK5 activator 1 (Homo sapiens) (UniProt Q00535+Q15078); assay: Inhibition of human CDK5/p25 at 10 uM relative to control; type: protein-complex assay
[28] = biological target: 5'-AMP-activated protein kinase catalytic subunit alpha-1 (Homo sapiens) (UniProt Q13131); assay: Inhibition of human AMPKalpha1 at 10 uM relative to control
[29] = Solubility of the compound in water; type: physicochemical
[30] = Ratio of drug level from brain to plasma in ICR mouse at 30 mg/kg, iv measured at 0.75 hrs; type: ADME, organism-based; design: dose 30 mg/kg, route intravenous; conditions: read-out: BPR
Procedure, shortened: (§1)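 ICR mice, n = 3, given a single iv dose of 30 mg/kg. Plasma (ng/ml) and brain (ng/g) concentrations measured by LC/MS/MS at 0.25 and 0.75 h. Brain/plasma ratio taken from these paired values.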

[31] = Ratio of drug level from brain to plasma in ICR mouse at 30 mg/kg, iv measured at 0.25 hrs; type: ADME, organism-based; design: dose 30 mg/kg, route intravenous; conditions: read-out: BPR; procedure, shortened: as §1
[32] = Drug uptake in ICR mouse brain at 30 mg/kg, iv measured at 0.75 hrs by LC/MS/MS analysis; type: ADME, organism-based; design: dose 30 mg/kg, route intravenous; conditions: read-out: Drug uptake; procedure, shortened: as §1
[33] = Drug uptake in ICR mouse brain at 30 mg/kg, iv measured at 0.25 hrs by LC/MS/MS analysis; type: ADME, organism-based; design: dose 30 mg/kg, route intravenous; conditions: read-out: Drug uptake; procedure, shortened: as §1
[34] = Plasma concentration in ICR mouse at 30 mg/kg, iv measured at 0.25 hrs by LC/MS/MS analysis; type: ADME, organism-based; design: dose 30 mg/kg, route intravenous; procedure, shortened: as §1
[35] = Plasma concentration in ICR mouse at 30 mg/kg, iv measured at 0.75 hrs by LC/MS/MS analysis; type: ADME, organism-based; design: dose 30 mg/kg, route intravenous; procedure, shortened: as §1
[36] = Oral bioavailability in rat at 5 mg/kg by LC/MS/MS analysis; type: ADME, organism-based; conditions: in vivo
Procedure, shortened: (§2)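 Rat PK, n = 3 animals; iv dose 3 mg/kg, oral dose 5 mg/kg. Plasma levels quantified by LC/MS/MS after dosing. Derived parameters: AUC0–inf, clearance, elimination half-life and oral bioavailability (F).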

[37] = Elimination half life in rat at 3 mg/kg, iv by LC/MS/MS analysis; type: ADME, organism-based; design: dose 3 mg/kg, route intravenous; conditions: in vivo, read-out: beta t1/2 (converted); procedure, shortened: as §2
[38] = Elimination half life in rat at 5 mg/kg, po by LC/MS/MS analysis; type: ADME, organism-based; design: dose 5 mg/kg, route oral; conditions: in vivo, read-out: beta t1/2 (converted); procedure, shortened: as §2
[39] = AUC (0 to infinity) in rat at 5 mg/kg, po by LC/MS/MS analysis; type: ADME, organism-based; design: time infinity, dose 5 mg/kg, route oral; conditions: plasma
Procedure, shortened: (§3)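 Rat pharmacokinetics with n = 3 per group. Compound given iv at 3 mg/kg or po at 5 mg/kg. Concentrations were measured by LC/MS/MS after administration. AUC0–inf is the area under the concentration–time curve. Clearance, elimination half-life and bioavailability were derived in the same study.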

[40] = Clearance in rat at 3 mg/kg, iv by LC/MS/MS analysis; type: ADME, organism-based; design: dose 3 mg/kg, route intravenous; conditions: in vivo; procedure, shortened: as §2
[41] = AUC (0 to infinity) in rat at 3 mg/kg, iv by LC/MS/MS analysis; type: ADME, organism-based; design: time infinity, dose 3 mg/kg, route intravenous; conditions: plasma; procedure, shortened: as §3
[42] = biological target: 3-phosphoinositide-dependent protein kinase 1 (Homo sapiens) (UniProt O15530); assay: Inhibition of human PDK1 at 10 uM relative to control

Mitogen-activated protein kinase 12 (Homo sapiens), sequence (P53778 whole entry): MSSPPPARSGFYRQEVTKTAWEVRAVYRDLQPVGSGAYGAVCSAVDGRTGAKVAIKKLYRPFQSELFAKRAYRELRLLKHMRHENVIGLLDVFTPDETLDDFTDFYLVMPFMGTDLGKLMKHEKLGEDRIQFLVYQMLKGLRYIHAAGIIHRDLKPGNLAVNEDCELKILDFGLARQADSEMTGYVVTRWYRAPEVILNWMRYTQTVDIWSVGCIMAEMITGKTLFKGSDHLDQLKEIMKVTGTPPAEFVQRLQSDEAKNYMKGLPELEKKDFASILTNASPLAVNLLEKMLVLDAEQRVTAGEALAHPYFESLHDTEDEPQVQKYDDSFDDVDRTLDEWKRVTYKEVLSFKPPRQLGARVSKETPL
Tyrosine-protein kinase Lck (Homo sapiens), sequence (P06239 2-509 limits assumed): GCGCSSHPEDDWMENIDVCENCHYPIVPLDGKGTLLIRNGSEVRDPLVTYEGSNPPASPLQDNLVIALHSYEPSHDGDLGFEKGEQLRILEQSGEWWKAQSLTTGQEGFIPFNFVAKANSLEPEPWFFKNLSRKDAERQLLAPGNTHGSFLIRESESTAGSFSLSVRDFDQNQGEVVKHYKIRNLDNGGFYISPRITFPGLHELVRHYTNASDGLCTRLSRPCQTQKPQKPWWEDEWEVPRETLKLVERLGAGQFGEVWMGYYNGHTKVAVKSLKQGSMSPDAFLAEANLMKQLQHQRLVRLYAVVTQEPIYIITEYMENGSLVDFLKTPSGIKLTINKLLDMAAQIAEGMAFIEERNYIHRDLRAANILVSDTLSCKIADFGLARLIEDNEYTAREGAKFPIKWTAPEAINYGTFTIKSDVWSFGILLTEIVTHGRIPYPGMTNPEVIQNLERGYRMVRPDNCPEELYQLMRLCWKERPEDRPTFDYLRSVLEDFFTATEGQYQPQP
MAP kinase-activated protein kinase 5 (Homo sapiens), sequence (Q8IW41 whole entry): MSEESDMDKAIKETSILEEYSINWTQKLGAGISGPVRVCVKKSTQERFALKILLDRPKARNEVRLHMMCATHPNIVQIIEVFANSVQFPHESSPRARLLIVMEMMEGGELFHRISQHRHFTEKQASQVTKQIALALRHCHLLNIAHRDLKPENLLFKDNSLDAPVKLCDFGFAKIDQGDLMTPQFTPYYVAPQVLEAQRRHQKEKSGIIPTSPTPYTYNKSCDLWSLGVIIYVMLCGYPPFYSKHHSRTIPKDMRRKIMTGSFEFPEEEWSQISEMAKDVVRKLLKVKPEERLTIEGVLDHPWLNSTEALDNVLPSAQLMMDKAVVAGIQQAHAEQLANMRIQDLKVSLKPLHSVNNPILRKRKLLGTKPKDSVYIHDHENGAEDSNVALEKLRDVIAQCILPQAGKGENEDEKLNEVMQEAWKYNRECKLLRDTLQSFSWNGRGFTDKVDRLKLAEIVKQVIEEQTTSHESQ
Mitogen-activated protein kinase 13 (Homo sapiens), sequence (O15264 whole entry): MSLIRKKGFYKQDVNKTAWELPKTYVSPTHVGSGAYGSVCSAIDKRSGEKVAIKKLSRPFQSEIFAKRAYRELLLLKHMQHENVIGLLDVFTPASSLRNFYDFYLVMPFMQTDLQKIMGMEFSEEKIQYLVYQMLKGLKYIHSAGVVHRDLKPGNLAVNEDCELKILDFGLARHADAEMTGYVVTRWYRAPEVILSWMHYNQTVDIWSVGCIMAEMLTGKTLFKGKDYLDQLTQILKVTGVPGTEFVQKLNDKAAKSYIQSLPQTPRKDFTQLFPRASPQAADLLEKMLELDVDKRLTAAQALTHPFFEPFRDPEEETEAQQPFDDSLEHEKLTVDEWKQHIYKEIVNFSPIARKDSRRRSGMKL
Ribosomal protein S6 kinase beta-1 (Homo sapiens), sequence (P23443 whole entry, looked up): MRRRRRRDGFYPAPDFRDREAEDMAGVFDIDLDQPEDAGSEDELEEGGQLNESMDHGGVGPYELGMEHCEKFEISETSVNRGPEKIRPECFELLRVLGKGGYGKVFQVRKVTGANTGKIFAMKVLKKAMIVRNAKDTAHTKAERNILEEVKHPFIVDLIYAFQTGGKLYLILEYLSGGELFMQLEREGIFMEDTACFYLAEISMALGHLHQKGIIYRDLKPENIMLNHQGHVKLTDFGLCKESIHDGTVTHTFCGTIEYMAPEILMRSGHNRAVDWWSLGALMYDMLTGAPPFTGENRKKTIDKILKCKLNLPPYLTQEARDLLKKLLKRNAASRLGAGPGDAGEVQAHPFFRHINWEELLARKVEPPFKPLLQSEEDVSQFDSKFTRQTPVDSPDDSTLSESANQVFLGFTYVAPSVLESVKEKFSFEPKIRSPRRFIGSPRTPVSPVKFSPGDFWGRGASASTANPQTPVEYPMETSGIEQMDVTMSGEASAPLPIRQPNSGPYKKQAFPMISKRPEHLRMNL
Glycogen synthase kinase-3 beta (Homo sapiens), sequence (P49841 whole entry, looked up): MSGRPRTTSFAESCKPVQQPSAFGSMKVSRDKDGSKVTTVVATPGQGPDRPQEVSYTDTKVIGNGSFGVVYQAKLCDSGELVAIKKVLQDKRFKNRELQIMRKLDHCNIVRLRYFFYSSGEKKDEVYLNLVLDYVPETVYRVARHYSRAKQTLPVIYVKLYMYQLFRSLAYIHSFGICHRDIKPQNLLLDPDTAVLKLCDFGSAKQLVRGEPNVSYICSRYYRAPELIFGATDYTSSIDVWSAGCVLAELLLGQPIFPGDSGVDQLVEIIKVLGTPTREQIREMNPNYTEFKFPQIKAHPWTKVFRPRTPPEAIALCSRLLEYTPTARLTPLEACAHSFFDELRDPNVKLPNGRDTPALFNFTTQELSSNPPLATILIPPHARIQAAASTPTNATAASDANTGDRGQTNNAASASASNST
Cyclin-dependent kinase 5/CDK5 activator 1 (Homo sapiens), sequence (Q00535 whole entry): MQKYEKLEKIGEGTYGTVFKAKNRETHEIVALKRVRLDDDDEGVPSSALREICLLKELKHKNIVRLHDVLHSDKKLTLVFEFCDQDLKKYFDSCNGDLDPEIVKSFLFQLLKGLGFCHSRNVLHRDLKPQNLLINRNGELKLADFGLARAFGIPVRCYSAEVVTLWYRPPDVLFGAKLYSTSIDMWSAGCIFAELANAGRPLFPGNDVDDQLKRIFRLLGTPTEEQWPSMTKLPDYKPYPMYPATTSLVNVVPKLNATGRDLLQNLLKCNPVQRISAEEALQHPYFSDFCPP
Cyclin-dependent kinase 5/CDK5 activator 1 (Homo sapiens), sequence (Q15078 99-307 partner limits assumed): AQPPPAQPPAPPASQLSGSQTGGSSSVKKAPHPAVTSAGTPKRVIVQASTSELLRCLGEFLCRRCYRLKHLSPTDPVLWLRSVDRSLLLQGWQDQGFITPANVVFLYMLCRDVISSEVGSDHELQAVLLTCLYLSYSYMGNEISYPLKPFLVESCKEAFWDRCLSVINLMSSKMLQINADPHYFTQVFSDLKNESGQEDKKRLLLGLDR
Mitogen-activated protein kinase 11 (Homo sapiens), sequence (Q15759 whole entry): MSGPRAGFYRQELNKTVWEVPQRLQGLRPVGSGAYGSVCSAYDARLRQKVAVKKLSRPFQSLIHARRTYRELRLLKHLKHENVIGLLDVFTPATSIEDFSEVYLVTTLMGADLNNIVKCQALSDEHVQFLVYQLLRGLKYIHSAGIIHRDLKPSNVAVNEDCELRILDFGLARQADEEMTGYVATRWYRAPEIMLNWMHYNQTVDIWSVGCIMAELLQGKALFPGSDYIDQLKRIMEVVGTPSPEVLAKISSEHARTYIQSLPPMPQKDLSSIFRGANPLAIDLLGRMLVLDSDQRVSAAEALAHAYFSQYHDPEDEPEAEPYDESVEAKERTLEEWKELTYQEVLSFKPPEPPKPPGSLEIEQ
Phosphorylase b kinase gamma catalytic chain, liver/testis isoform (Homo sapiens), sequence (P15735 whole entry, canonical isoform): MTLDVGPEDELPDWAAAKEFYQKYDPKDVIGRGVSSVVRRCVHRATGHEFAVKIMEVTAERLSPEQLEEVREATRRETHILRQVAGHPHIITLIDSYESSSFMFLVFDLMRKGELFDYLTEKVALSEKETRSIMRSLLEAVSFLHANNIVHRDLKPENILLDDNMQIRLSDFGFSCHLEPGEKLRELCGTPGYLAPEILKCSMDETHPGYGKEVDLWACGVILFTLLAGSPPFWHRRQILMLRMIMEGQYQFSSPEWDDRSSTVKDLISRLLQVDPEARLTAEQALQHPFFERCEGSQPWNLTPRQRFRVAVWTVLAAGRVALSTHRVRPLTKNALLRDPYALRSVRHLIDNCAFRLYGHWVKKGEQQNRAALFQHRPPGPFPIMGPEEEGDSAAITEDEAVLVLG

Cc1cc(NCCCn2ccnc2)c2n[nH]c(=O)n2c1.Cl
EC50 [1]: 13.3 µM
IC50 [2]: 1.36 µM

COc1ccc(OCCNc2cccn3c(=O)[nH]nc23)cc1
IC50 [2]: 13 µM

Cc1cc(NCCCc2cccnc2)c2n[nH]c(=O)n2c1.Cl
EC50 [1]: 5.44 µM
IC50 [2]: 0.354 µM

Cc1cc(NCCCc2ccc(C)nc2)c2n[nH]c(=O)n2c1.Cl
EC50 [1]: 1.25 µM
IC50 [2]: 0.309 µM

Cl.O=c1[nH]nc2c(NCCCc3ccnc(Cl)c3)cc(Cl)cn12
EC50 [1]: 2.63 µM
IC50 [2]: 0.199 µM

Cl.O=c1[nH]nc2c(NCCCc3cccc(OCCN4CCOCC4)c3)cc(Cl)cn12
EC50 [1]: 3.84 µM
IC50 [2]: 0.247 µM

Cc1cc(NCCCc2ccc(N)cc2)c2n[nH]c(=O)n2c1.Cl
EC50 [1]: 18.4 µM
IC50 [2]: 1.01 µM

Nc1cccn2c(=O)[nH]nc12
IC50 [2]: > 50 µM

COc1cccc(CCCNc2cc(Cl)cn3c(=O)[nH]nc23)c1
EC50 [1]: 2.71 µM
IC50 [2]: 0.19 µM

COc1cc(CCCNc2cc(C)cn3c(=O)[nH]nc23)ccn1.Cl
EC50 [1]: 9.11 µM
IC50 [2]: 0.641 µM

Cc1cc(CCCNc2cc(Cl)cn3c(=O)[nH]nc23)ccn1.Cl
EC50 [1]: 7.03 µM
IC50 [2]: 0.818 µM

Cc1ccc(CCCNc2cc(Cl)cn3c(=O)[nH]nc23)cn1.Cl
EC50 [1]: 2.74 µM
IC50 [2]: 0.342 µM

Cl.Nc1cc(CCCNc2cc(Cl)cn3c(=O)[nH]nc23)ccn1
EC50 [1]: 2.36 µM
IC50 [2]: 0.249 µM

Cc1cc(NCCCN2CCNCC2)c2n[nH]c(=O)n2c1.Cl
IC50 [2]: > 50 µM

COc1ccc(CCC(=O)Nc2cccn3c(=O)[nH]nc23)cc1
IC50 [2]: > 50 µM

Cc1cc(N(C)CCCc2ccccn2)c2n[nH]c(=O)n2c1.Cl
IC50 [2]: 50 µM

COc1ccc(OCCn2nc3c(N)cccn3c2=O)cc1
IC50 [2]: > 50 µM

Cc1cc(NCCCc2ccncc2)c2n[nH]c(=O)n2c1.Cl
EC50 [1]: 6.23 µM
IC50 [2]: 0.607 µM

COc1ccc(OCCNc2cc(C)cn3c(=O)[nH]nc23)cc1
IC50 [2]: 7.01 µM

Cl.O=c1[nH]nc2c(NCCCc3ccncc3)cc(Cl)cn12
inhibition [3]: 2%
inhibition [4]: 22%
inhibition [5]: 5%
inhibition [6]: 1%
inhibition [7]: -1%
inhibition [8]: 34%
inhibition [9]: 27%
inhibition [10]: 14%
inhibition [11]: 18%
inhibition [12]: 12%
inhibition [13]: 25%
inhibition [14]: 0%
inhibition [15]: 14%
inhibition [16]: 9%
inhibition [17]: 19%
inhibition [18]: 9%
inhibition [19]: 15%
inhibition [20]: 19%
inhibition [21]: 90%
inhibition [22]: 9%
inhibition [23]: 99%
inhibition [24]: 5%
inhibition [25]: 21%
inhibition [26]: 54%
inhibition [27]: 53%
inhibition [28]: -1%
solubility [29]: > 10000 µg/mL
Kp at 0.75 h [30]: 0.1
Kp at 0.25 h [31]: 0.34
concentration at 0.75 h [32]: 107 ng/g
concentration at 0.25 h [33]: 214 ng/g
concentration at 0.25 h [34]: 634 ng/mL
concentration at 0.75 h [35]: 1050 ng/mL
bioavailability [36]: 83%
half-life [37]: 24 min
half-life [38]: 72 min
AUC(0-inf) [39]: 3460 ng·h/mL
clearance [40]: 20 mL/min/kg
AUC(0-inf) [41]: 2490 ng·h/mL
EC50 [1]: 1.78 µM
IC50 [2]: 0.111 µM
inhibition [42]: 10%

Cc1cc(NCCCc2ccnc(Cl)c2)c2n[nH]c(=O)n2c1.Cl
EC50 [1]: 12.1 µM
IC50 [2]: 0.774 µM

Cl.O=c1[nH]nc2c(NCCCc3cccnc3)cc(Cl)cn12
EC50 [1]: 1.68 µM
IC50 [2]: 0.52 µM

Cc1cc(NCCCc2ccccn2)c2n[nH]c(=O)n2c1.Cl
EC50 [1]: 21.1 µM
IC50 [2]: 1.2 µM
